Assays:
[1] = first-in-human study, advanced solid tumors; cited from earlier work
[2] = system: RNA splicing in MOLM-13 cells; assay: RNA-seq alternative splicing analysis; assay type: cell-based, human; conditions: 48 hours, SM09419 100 nM, venetoclax 10 nM
Method in brief: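 Total RNA was extracted from MOLM-13 cells with an RNeasy column kit for RNA-seq. Before downstream analysis, FASTQ reads were trimmed of sequencing adapters and of low-quality reads (Q<15).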

[3] = system: venetoclax-resistant MOLM-13 cell lines; assay: Drug treatment IC50 measurement; assay type: cell-based, human
Method in brief: (§1)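 MOLM-13 cells (parental or venetoclax-resistant) were plated and exposed to the test compound across a range of concentrations, with at least three technical replicates per concentration per cell line. Viability was read by CellTiter-Glo luminescence. IC50 was calculated from technical triplicates within each experiment, over n=3 experiments, and reported as mean with SEM.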

MOLM-13 parental cells = assay: Drug treatment IC50 measurement; assay type: cell-based; conditions: Homo sapiens, MOLM-13, read-out: IC50 (cell viability)
Method in brief: as §1

| SMILES | Grade 3 anemia rate [1] | Effect on RNA splicing [2] | IC50 ([3]; Homo sapiens, MOLM-13, 504 h, read-out: IC50 (cell viability)) | IC50 of resistant cell lines relative to parental cells ([3]; venetoclax-resistant vs parental MOLM-13) | IC50 (MOLM-13 parental cells) |
| --- | --- | --- | --- | --- | --- |
| CN1CCN(c2cc(C(=O)Nc3cc4cc(-c5cnn(C)c5)ccc4cn3)ccn2)CC1 [Cirtuvivint] | < 15% | – | – | – | – |
| CC1(C)CCC(CN2CCN(c3ccc(C(=O)NS(=O)(=O)c4ccc(NCC5CCOCC5)c([N+](=O)[O-])c4)c(Oc4cnc5[nH]ccc5c4)c3)CC2)=C(c2ccc(Cl)cc2)C1 [venetoclax] | – | no significant effects on RNA splicing | > 99 nM | approximately six times greater | ~15 nM |

From paper PMC9839614 (Cancer cell, 2022)
